Results: ChEMBL document CHEMBL3352233, “N-[6-(4-butanoyl-5-methyl-1H-pyrazol-1-yl)pyridazin-3-yl]-5-chloro-1-[2-(4-methylpiperazin-1-yl)-2-oxoethyl]-1H-indole-3-carboxamide (SAR216471), a novel intravenous and oral, reversible, and directly acting P2Y12 antagonist” (J Med Chem, 2014)

Biological target: P2Y purinoceptor 12 (Homo sapiens, UniProt Q9H244)
Test: Displacement of [33P]2MeS-ADP from P2Y12 receptor (unknown origin) transfected in CHO cells after 30 mins by scintillation counting analysis
Format: cell-based
In short: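 P2Y12-expressing CHO cells (35 × 10³/sample) in PBS with 1 mM EDTA and 0.2% BSA are exposed to compound for 30 min. [³³P]2-MeS-ADP (0.16 nM) is then added for 15 min at 20 °C, in triplicate. Filtration separates free from bound ligand, followed by scintillation counting. Nonspecific binding uses 1 mM unlabeled ADP. IC50 comes from a four-parameter logistic fit with asymptotes fixed at 0 and 100. n = 2.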

P2Y purinoceptor 12, sequence (Q9H244 whole entry): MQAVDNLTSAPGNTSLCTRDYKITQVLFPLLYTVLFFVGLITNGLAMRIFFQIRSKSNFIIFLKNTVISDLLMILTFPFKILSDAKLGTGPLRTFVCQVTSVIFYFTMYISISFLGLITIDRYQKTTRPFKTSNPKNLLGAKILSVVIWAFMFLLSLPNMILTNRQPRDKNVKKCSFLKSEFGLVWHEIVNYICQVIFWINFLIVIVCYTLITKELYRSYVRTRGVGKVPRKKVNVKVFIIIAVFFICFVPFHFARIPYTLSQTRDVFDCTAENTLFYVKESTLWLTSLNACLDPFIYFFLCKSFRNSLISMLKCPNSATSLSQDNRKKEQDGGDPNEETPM

CCCC(=O)c1cnn(-c2ccc(NC(=O)c3cn(CC(=O)N4CC5CCNC5C4)c4ccc(C)cc34)cc2)c1C (stereo unspecified)
IC50: 117 nM

CCCC(=O)c1cnn(-c2ccc(NC(=O)c3cn(CC(=O)N4CC(C)NC(C)C4)c4ccc(C)cc34)cc2)c1C (stereo unspecified)
IC50: 102 nM

CCCC(=O)c1cnn(-c2ccc(NC(=O)c3cn(CC(=O)N4CCC(NC)CC4)c4ccc(C)cc34)cc2)c1C
IC50: 115 nM

CCCC(=O)c1cnn(-c2ccc(NC(=O)c3cn(CC(=O)N4CCCC(N(C)C)C4)c4ccc(C)cc34)cc2)c1C (stereo unspecified)
IC50: 73 nM

CCCC(=O)c1cnn(-c2ccc(NC(=O)c3cn(CC(=O)N4CC5CCN(C)C5C4)c4ccc(C)cc34)cc2)c1C (stereo unspecified)
IC50: 89 nM

CCCC(=O)c1cnn(-c2ccc(NC(=O)c3cn(CC(=O)N(C)CC4CCCN(C)C4)c4ccc(C)cc34)cc2)c1C (stereo unspecified)
IC50: 84 nM

CCCC(=O)c1cnn(-c2ccc(NC(=O)c3cn(CC(=O)N4CCNC(C)C4)c4ccc(C)cc34)cc2)c1C (stereo unspecified)
IC50: 46 nM

CCCC(=O)c1cnn(-c2ccc(NC(=O)c3cn(CC(=O)N4CCCC(NC)C4)c4ccc(C)cc34)cc2)c1C (stereo unspecified)
IC50: 65 nM

CCCC(=O)c1cnn(-c2ccc(NC(=O)c3cn(CC(=O)N4CCCCC4CN)c4ccc(C)cc34)cc2)c1C (stereo unspecified)
IC50: 111 nM

CCCC(=O)c1cnn(-c2ccc(NC(=O)c3cn(CC(=O)N(C)CCNC)c4ccc(C)cc34)cc2)c1C
IC50: 94 nM

CCOC(=O)c1c(C)nn(-c2ccc(NC(=O)Nc3ccc(Cl)cc3)cc2)c1C
IC50: 1260 nM

CCCC(=O)c1cnn(-c2ccc(NC(=O)c3cn(CC(=O)N4CCN(C)CC4)c4cc(Br)c(C)cc34)cc2)c1C
IC50: 118 nM

CCCC(=O)c1cnn(-c2ccc(NC(=O)c3cn(CC(=O)N4CCCN(C)CC4)c4ccc(C)cc34)cc2)c1C
IC50: 95 nM

CCOC(=O)c1c(C)nn(-c2ccc(NC(=O)Nc3ccccc3OCCCC(=O)O)cc2)c1C
IC50: 80 nM

CCCCN1CCN(C(=O)Cn2cc(C(=O)Nc3ccc(-n4ncc(C(=O)CCC)c4C)cc3)c3cc(C)ccc32)CC1
IC50: 121 nM

CCCC(=O)c1cnn(-c2ccc(NC(=O)c3cn(CC(=O)N4CCN(C)CC4)c4cc(Cl)c(C)cc34)cc2)c1C
IC50: 138 nM

CCCC(=O)c1cnn(-c2ccc(NC(=O)c3cn(CC(=O)N4CCN(CC5CC5)CC4)c4ccc(C)cc34)cc2)c1C
IC50: 29 nM

CCCC(=O)c1cnn(-c2ccc(NC(=O)c3cn(CC(=O)O)c4ccc(C)c(C)c34)cc2)c1C
IC50: 272 nM

CCCC(=O)c1cnn(-c2ccc(NC(=O)c3cn(CC(=O)N4C[C@@H]5C[C@H]4CN5C)c4ccc(C)cc34)cc2)c1C
IC50: 70 nM

CCCC(=O)c1cnn(-c2ccc(NC(=O)c3cn(CC(=O)N(C)C4CCN(C)C4)c4ccc(C)cc34)cc2)c1C (stereo unspecified)
IC50: 47 nM

CCCC(=O)c1cnn(-c2ccc(NC(=O)c3cn(CC(=O)NCCN4CCCC4)c4ccc(C)cc34)cc2)c1C
IC50: 194 nM

CCCC(=O)c1cnn(-c2ccc(NC(=O)c3cn(CC(=O)N4CCC(N(C)C)C4)c4ccc(C)cc34)cc2)c1C (stereo unspecified)
IC50: 87 nM

CCCC(=O)c1cnn(-c2ccc(NC(=O)c3cn(CC(=O)N4CCN5CCCC5C4)c4ccc(C)cc34)cc2)c1C (stereo unspecified)
IC50: 76 nM

CCCC(=O)c1cnn(-c2ccc(NC(=O)c3cn(CC(=O)N4CCN(C5CC5)CC4)c4ccc(C)cc34)cc2)c1C
IC50: 44 nM

CCCC(=O)c1cnn(-c2ccc(NC(=O)c3cn(CC(=O)N4CCN(C)CC4)c4ccc(F)cc34)cc2)c1C
IC50: 142 nM

CCCC(=O)c1cnn(-c2ccc(NC(=O)c3cn(CC(=O)N4CCC(N)CC4)c4ccc(C)cc34)cc2)c1C
IC50: 71 nM

CCCC(=O)c1cnn(-c2ccc(NC(=O)c3cn(CC(=O)N4CCNCC4)c4ccc(C)cc34)cc2)c1C
IC50: 26 nM

CCCC(=O)c1cnn(-c2ccc(NC(=O)c3cn(CC(=O)N[C@H]4CCNC4)c4ccc(C)cc34)cc2)c1C
IC50: 61 nM

CCCC(=O)c1cnn(-c2ccc(NC(=O)c3cn(CC(=O)N(C)CCN4CCCC4)c4ccc(C)cc34)cc2)c1C
IC50: 124 nM

CCCC(=O)c1cnn(-c2ccc(NC(=O)c3cn(CC(=O)NC4CCN(C)CC4)c4ccc(C)cc34)cc2)c1C
IC50: 139 nM

CCCC(=O)c1cnn(-c2ccc(NC(=O)c3cn(CC(=O)N4CCN(C)CC4)c4cc(Cl)c(Cl)cc34)cc2)c1C
IC50: 99 nM
